The term IC50 denotes the midpoint of a concentration-inhibition curve.

Molecules are shown by their SMILES.

The results in this text go back to ChEMBL document CHEMBL1153747, “Synthesis and inhibitory activity against human monoamine oxidase of N1-thiocarbamoyl-3,5-di(hetero)aryl-4,5-dihydro-(1H)-pyrazole derivatives” (Eur J Med Chem, 2010).

The target in data set [1] is T1, Amine oxidase [flavin-containing] A (Homo sapiens, UniProt P21397).
T1 sequence (P21397 whole entry): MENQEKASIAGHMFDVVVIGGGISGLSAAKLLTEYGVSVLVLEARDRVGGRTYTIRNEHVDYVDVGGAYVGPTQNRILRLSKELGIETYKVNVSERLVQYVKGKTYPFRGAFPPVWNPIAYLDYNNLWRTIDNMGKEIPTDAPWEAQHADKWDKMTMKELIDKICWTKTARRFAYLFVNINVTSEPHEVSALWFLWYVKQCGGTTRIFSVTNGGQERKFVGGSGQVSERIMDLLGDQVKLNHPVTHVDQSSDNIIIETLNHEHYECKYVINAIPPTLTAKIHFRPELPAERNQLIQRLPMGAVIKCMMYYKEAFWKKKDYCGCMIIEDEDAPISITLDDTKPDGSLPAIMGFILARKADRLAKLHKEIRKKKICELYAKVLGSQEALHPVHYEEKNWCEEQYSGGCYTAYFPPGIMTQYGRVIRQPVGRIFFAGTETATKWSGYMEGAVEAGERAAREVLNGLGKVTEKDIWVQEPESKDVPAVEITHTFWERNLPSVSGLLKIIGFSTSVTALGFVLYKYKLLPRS
Kind of data set: Inhibition of human recombinant MAOA.

The target in data set [2] is T2, Amine oxidase [flavin-containing] B (Homo sapiens, UniProt P27338).
T2 sequence (P27338 whole entry): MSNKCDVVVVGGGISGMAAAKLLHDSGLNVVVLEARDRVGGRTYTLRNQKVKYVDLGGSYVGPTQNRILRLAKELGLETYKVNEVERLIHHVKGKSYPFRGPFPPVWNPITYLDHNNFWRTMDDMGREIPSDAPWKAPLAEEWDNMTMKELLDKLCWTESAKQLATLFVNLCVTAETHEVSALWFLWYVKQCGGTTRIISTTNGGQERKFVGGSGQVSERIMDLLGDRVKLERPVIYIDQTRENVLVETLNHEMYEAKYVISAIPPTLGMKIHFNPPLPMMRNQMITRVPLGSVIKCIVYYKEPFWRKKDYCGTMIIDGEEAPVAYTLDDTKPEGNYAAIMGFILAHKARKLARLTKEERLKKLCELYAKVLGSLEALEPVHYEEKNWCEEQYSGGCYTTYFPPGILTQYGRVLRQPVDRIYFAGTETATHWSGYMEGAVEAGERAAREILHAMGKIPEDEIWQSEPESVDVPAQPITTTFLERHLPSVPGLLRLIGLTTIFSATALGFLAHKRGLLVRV

The species entered for data set [3] is Homo sapiens. Put plainly: Selectivity, ratio of IC50 for human recombinant MAOA to human recombinant MAOB.
Data set [4] has as its target T2, Amine oxidase [flavin-containing] B. Kind of data set: Inhibition of human recombinant MAOB at 1 mM. The following applies: 1000 µM. A digest of the protocol: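 Recombinant hMAO-A or hMAO-B in microsomes from baculovirus-infected BTI-TN-5B1-4 insect cells, amounts set to oxidize 165 pmol p-tyramine/min in controls. Preincubated with test drug in 0.05 M sodium phosphate pH 7.4, 15 min, 37 °C. Reaction started with Amplex Red, 1 U/mL HRP and 1 mM p-tyramine (final). […] Selectivity = IC50(MAO-A)/IC50(MAO-B).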

Regarding `NC(=S)N1N=C(c2cccs2)CC1c1ccc[nH]1` (centres undefined), the IC50 in data set [1] stood at 70 µM; in data set [2], 33.3 µM. In data set [3], the Ratio IC50 worked out at 2.1.
As to `NC(=S)N1N=C(c2ccccc2)CC1c1ccccc1` (centres undefined), in data set [2], the IC50 was 48.3 µM. Also, the Ratio IC50 in data set [3] was over 2.1.
In the case of `NC(=S)N1N=C(c2ccccc2)CC1c1ccco1` (centres undefined), the IC50 in data set [1] is 54.7 µM; in data set [2], 32.5 µM. Moreover, in data set [3], the Ratio IC50 came to 1.7.
`NC(=S)N1N=C(c2ccc[nH]2)CC1c1ccco1` (centres undefined) showed a 50% inhibitory concentration (IC50) in data set [2] of 69.4 µM. Moreover, the Ratio IC50 in data set [3] was over 1.4.
`Cc1ccc(C2CC(c3ccco3)=NN2C(N)=S)cc1` (centres undefined): the 50% inhibitory concentration (IC50) was 65.8 µM in data set [1] and 54.5 µM in data set [2]. In data set [3], the Ratio IC50 turned out to be 1.2.
`O=C(NCCN1CCOCC1)c1ccc(Cl)cc1` [MOCLOBEMIDE]: the “inhibition (INH)” value in data set [4] is reported as “Not Active”.
